ChEMBL document CHEMBL1123469, “Synthesis and activity of 6-aryl-3-(hydroxypolymethyleneamino)pyridazines in animal models of epilepsy” (1986)

Experiments:
Assay type in all cases: functional
[1] = test system: Mus musculus; experiment: Evaluated for Bicuculline-induced lethality (anticonvulsant activity) when administered 100 mg/kg orally in mice.; conditions: route oral
Outline: (§1)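 Female Swiss albino CD1 mice (18-23 g), oral dosing (20 mL/kg); test compounds dissolved in dilute HCl (pH 3), reference drugs suspended in 5% gum tragacanth. Bicuculline challenge, scoring protection from seizures and from lethality. […] Weakly active agents reported as percent protected at the stated dose.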

[2] = test system: Mus musculus; experiment: Evaluated for Bicuculline-induced seizures (anticonvulsant activity) when administered at 100 mg/kg orally in mice.; conditions: route oral
Outline: (§2)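 Female Swiss CD1 mice (18-23 g) were dosed orally at 20 mL/kg, test compounds in dilute HCl (pH 3) and references in gum tragacanth. Protection against bicuculline- or pentylenetetrazole-induced clonic/tonic seizures and lethality was scored.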

[3] = test system: Mus musculus; experiment: Evaluated for the sedative property by the rotarod test at 100 mg/kg.
Outline: (§3)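 Motor coordination was tested on the rotorod in groups of 10 female Swiss CD1 mice (18-23 g). Drug or vehicle was given orally, test compounds in dilute HCl (pH 3), 60 min before testing.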

[4] = test system: Mus musculus; experiment: Anticonvulsant activity when administered 100 mg/kg orally in mice Maximal electroshock (MES); conditions: route oral
Outline: (§4)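 Female Swiss CD1 mice (18-23 g), groups of 10, were dosed orally at 20 mL/kg. Test compounds were given in dilute HCl (pH 3) and references in 5% gum tragacanth, 60 min before a 60-V alternating current for 0.3 s through corneal electrodes. Protection meant abolition of the hindlimb tonic extensor component.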

[5] = test system: Mus musculus; experiment: Evaluated for Bicuculline-induced lethality (anticonvulsant activity) when administered orally in mice.; conditions: po; outline: as §1
[6] = species: Mus musculus; experiment: Sedative property by the rotarod test; outline: as §3
[7] = test system: Mus musculus; experiment: Evaluated for anticonvulsant activity when administered orally in mice by Maximal electroshock (MES).; conditions: po; outline: as §4
[8] = test system: Mus musculus; experiment: Evaluated for Bicuculline-induced seizures (anticonvulsant activity) when administered orally in mice.; conditions: po; outline: as §2
[9] = species: Mus musculus; experiment: Sedative properties by the rotarod test; outline: as §3
[10] = test system: Mus musculus; experiment: Anticonvulsant activity in tonic seizures when administered orally in mice; conditions: po
[11] = species: Rattus norvegicus; experiment: Antagonist activity to generalized seizures kindled amygdaloid seizures in rats
Outline: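 Male Sprague-Dawley rats (200-500 g), groups of 10, carried platinum electrodes in the right basolateral amygdala. They counted as kindled after stage-5 seizures on 3 consecutive days at 30-90 μA. A control stimulation was followed by an oral dose (5 mL/kg) and restimulation 1 h later. After-discharge duration and Racine seizure stage were compared with vehicle.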

[12] = species: Papio hamadryas; experiment: Antagonist activity to generalized seizures Photically induced seizures in senegalese Papio papio baboons
Outline: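 Naturally photosensitive baboons of both sexes (4-7 kg) were dosed orally, test compounds in dilute HCl (pH 3) and references in 5% gum tragacanth, at 4 mL/kg. They were photically stimulated at hourly intervals afterwards, and the myoclonic response was graded after Killam. Threshold active dose is the first dose that protected at least two of four animals for at least 2 h.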

[13] = test system: Mus musculus; experiment: Anticonvulsant activity in Clonic seizures when administered orally in mice; conditions: po; outline: as §2

Row | Structure (SMILES) | Protected [2] | Protected [3] | Protected [4] | ED50 [5] | ED50 [7] | also measured
1 | Clc1ccccc1-c1ccc(N2CCC3(CC2)OCCO3)nn1 | 40% | 0% |  |  |  | Protected [1]: 30%
2 | N#Cc1cccc(-c2ccc(N3CCC(O)CC3)nn2)c1 | 10% | 0% | 33% |  |  | 
3 | O=[N+]([O-])c1ccccc1-c1ccc(N2CCC(O)CC2)nn1 |  | 0% |  | 57 mg/kg |  | 
4 | CNC(=O)OC1CCN(c2ccc(-c3ccccc3Cl)nn2)CC1 |  |  |  | 9 mg/kg |  | ED50 [6]: 37 mg/kg
5 | OC1CCN(c2ccc(-c3ccc(Cl)c(Cl)c3)nn2)CC1 | 0% | 100% | 25% |  |  | Protected [1]: 20%
6 | O=[N+]([O-])c1cccc(-c2ccc(N3CCC(O)CC3)nn2)c1 | 0% | 30% |  |  | 79 mg/kg | Protected [1]: 20%
7 | Cc1ccccc1-c1ccc(N2CCC(O)CC2)nn1 |  |  |  | 60 mg/kg | 30 mg/kg | ED50 [8]: 40 mg/kg
8 | COc1ccc(-c2ccc(N3CCC(O)CC3)nn2)cc1 | 20% | 0% | 50% |  |  | 
9 | OC1CCN(c2ccc(-c3ccccc3)nn2)CC1 |  | 0% |  | 41 mg/kg |  | 
10 | CCCC(=O)OC1CCN(c2ccc(-c3ccccc3Cl)nn2)CC1 |  | 0% |  | 30 mg/kg |  | 
11 | Cc1cccc(-c2ccc(N3CCC(O)CC3)nn2)c1 | 30% | 0% |  | 50 mg/kg | 36 mg/kg | 
12 | CCCCNC(=O)OC1CCN(c2ccc(-c3ccc(Cl)cc3)nn2)CC1 | 0% | 0% | 0% |  |  | 
13 | C/N=C(\S)OC1CCN(c2ccc(-c3ccccc3Cl)nn2)CC1 |  |  |  | 20 mg/kg | 35 mg/kg | ED50 [8]: 20 mg/kg
14 | CCCCNC(=O)OC1CCN(c2ccc(-c3ccccc3Cl)nn2)CC1 | 0% | 0% | 20% |  |  | 
15 | OC1CCN(c2ccc(-c3cccs3)nn2)CC1 | 0% | 0% | 0% |  |  | 
16 | OC1CCN(c2ccc(-c3ccccc3F)nn2)CC1 |  | 0% |  | 34 mg/kg |  | 
17 | CCC(=O)OC1CCN(c2ccc(-c3ccc(Cl)cc3Cl)nn2)CC1 |  |  |  | 13 mg/kg | 50 mg/kg | ED50 [6]: 71 mg/kg; ED50 [8]: 16 mg/kg
18 | OC1CCN(c2ccc(-c3ccc(Cl)cc3)nn2)CC1 | 0% | 40% |  |  | 29 mg/kg | Protected [1]: 70%
19 | CNC(=O)OC1CCN(c2ccc(-c3ccc(Cl)cc3)nn2)CC1 | 20% | 0% | 20% |  |  | 
20 | CC(=O)OC1CCN(c2ccc(-c3ccc(Cl)cc3Cl)nn2)CC1 |  |  |  | 8.3 mg/kg | 14 mg/kg | ED50 [6]: 70 mg/kg; ED50 [8]: 9.8 mg/kg
21 | O=C(Nc1cccc(Cl)c1)OC1CCN(c2ccc(-c3ccccc3Cl)nn2)CC1 | 0% | 0% | 35% |  |  | 
22 | O=C(OC1CCN(c2ccc(-c3ccccc3Cl)nn2)CC1)C1CC1 |  | 0% | 60% | 71 mg/kg |  | 
23 | CNC(=O)OC1CCN(c2ccc(-c3ccc(F)cc3)nn2)CC1 | 40% | 20% |  |  | 40 mg/kg | Protected [1]: 30%

Row | Structure (SMILES) | Protected [2] | Protected [3] | Protected [4] | ED50 [5] | ED50 [7] | also measured
24 | O=COC1CCN(c2ccc(-c3ccc(Cl)cc3Cl)nn2)CC1 | 50% |  |  |  | 24 mg/kg | ED50 [6]: 69 mg/kg
25 | O=C1CCN(c2ccc(-c3ccccc3Cl)nn2)CC1 |  | 40% |  | 25 mg/kg |  | 
26 | OC1CCN(c2ccc(-c3ccc(Cl)s3)nn2)CC1 | 50% | 0% | 30% |  |  | 
27 | OC1CCCN(c2ccc(-c3ccccc3Cl)nn2)C1 (configuration not stated) | 0% | 0% | 15% |  |  | 
28 | CNC(=O)OC1CCN(c2ccc(-c3ccc(Cl)cc3Cl)nn2)CC1 |  |  |  | 1.4 mg/kg | 5.5 mg/kg | ED50 [6]: 20 mg/kg; ED50 [8]: 1.4 mg/kg
29 | OC1CCN(c2ccc(-c3ccsc3)nn2)CC1 | 10% | 0% | 80% |  |  | Protected [1]: 20%
30 | O=C(OC1CCN(c2ccc(-c3ccccc3Cl)nn2)CC1)c1ccc(Cl)cc1 | 0% | 0% | 0% |  |  | 
31 | CNC(=O)OC1CCN(c2ccc(-c3ccc(Cl)c(Cl)c3)nn2)CC1 | 0% | 0% | 50% |  |  | 
32 | OC1CCN(c2ccc(-c3ccc(F)cc3)nn2)CC1 | 10% | 50% |  |  |  | 
33 | O=[N+]([O-])c1ccc(-c2ccc(N3CCC(O)CC3)nn2)cc1 |  |  | 40% | 57 mg/kg |  | ED50 [8]: 54 mg/kg
34 | Cc1cc(Cl)ccc1-c1ccc(N2CCC(O)CC2)nn1 |  |  |  | 10 mg/kg | 10 mg/kg | ED50 [6]: 64 mg/kg; ED50 [8]: 10 mg/kg
35 | CNC(=O)OC1CCN(c2ccc(-c3cccc(Cl)c3)nn2)CC1 | 10% | 0% | 40% |  |  | Protected [1]: 0%
36 | CC(C)(C)C(=O)OC1CCN(c2ccc(-c3ccccc3Cl)nn2)CC1 | 0% | 0% | 0% |  |  | 
37 | OC1CCN(c2ccc(-c3cccc(Cl)c3)nn2)CC1 | 10% | 40% |  |  |  | Protected [1]: 40%
38 | CNC(=O)OC1CCN(c2ccc(-c3cccs3)nn2)CC1 | 0% | 10% | 10% |  |  | Protected [1]: 20%
39 | Cc1ccc(-c2ccc(N3CCC(O)CC3)nn2)c(Cl)c1 |  |  |  | 16 mg/kg | 21 mg/kg | ED50 [6]: 48 mg/kg; ED50 [8]: 17 mg/kg
40 | CCCC(=O)OC1CCN(c2ccc(-c3ccc(Cl)cc3Cl)nn2)CC1 |  |  |  | 30 mg/kg | 50 mg/kg | ED50 [6]: 30 mg/kg; ED50 [8]: 31 mg/kg
41 | CN(C)C(=O)OC1CCN(c2ccc(-c3ccccc3Cl)nn2)CC1 |  |  |  | 1.1 mg/kg |  | ED50 [6]: 8.4 mg/kg
42 | OC1CCN(c2ccc(-c3cccc(C(F)(F)F)c3)nn2)CC1 | 0% | 50% |  |  |  | 
43 | OC1CCN(c2ccc(-c3cccc4ccccc34)nn2)CC1 | 40% | 0% |  |  |  | Protected [1]: 0%
44 | Cc1ccc(-c2ccc(N3CCC(O)CC3)nn2)cc1 | 0% | 0% |  |  | 73 mg/kg | Protected [1]: 50%
45 | OC1CCN(c2ccc(-c3ccccc3Cl)nn2)C1 (configuration not stated) | 40% | 0% | 30% |  |  | 
46 | OC1CCN(c2ccc(-c3ccccc3Cl)nn2)CC1 [LODAXAPRINE] |  |  |  | 34 mg/kg |  | ED50 [9]: 138 mg/kg; ED50 [10]: 29 mg/kg; Threshold active dose [11]: 20 mg/kg; Threshold active dose [12]: 40 mg/kg; ED50 [13]: 77 mg/kg
